Consider 38 molecules from ChEMBL document CHEMBL4680209, “Design, synthesis, and evaluation of new 2-(quinoline-4-yloxy)acetamide-based antituberculosis agents” (Eur J Med Chem, 2020).

Molecules are shown by their SMILES. ≈ marks a conversion by molar mass, not a printed value. Where only a bound is given, the exact number is not on record here.

For series [1], the system named is Mycobacterium tuberculosis H37Rv. The series is described as follows: Inhibition of Mycobacterium tuberculosis H37Rv ATCC 27294 QcrB assessed as reduction in bacterial growth by resazurin reduction microplate assay. In short, it runs like this: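 REMA in Middlebrook 7H9 with 10% ADC and 5% DMSO. Compounds come from 2 mg/mL DMSO stocks as 10-point 2-fold serial dilutions, with a top concentration of 5–40 µg/mL set by solubility. MIC is the lowest concentration preventing resazurin blue-to-pink conversion. Three independent experiments; the modal or highest value is reported, in µM.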

Series [2] can be described thus: Cytotoxicity against human HepG2 cells assessed as reduction in cell viability measured after 72 hrs by MTT assay. It is filed as cell-based. The procedure, abridged:
(§1)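 Vero (2×10^3 cells/well) or HepG2 (4×10^3 cells/well) grown in DMEM with 10% inactivated FBS, gentamicin and amphotericin B, seeded 24 h, then exposed to compound at 1, 5 and 20 µM (2% DMSO) for 72 h at 37 °C, 5% CO2. MTT (5 mg/mL) added for 4 h; absorbance 570/655 nm. Viability relative to 2% DMSO control wells; CC50 derived.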
(Tetrazolium dyes change colour on reduction, which living cells bring about.)

A short description of series [3]: Half life in human liver S9 fraction at 2 uM measured after 30 mins in presence of NADPH by HPLC-MS analysis. It is filed as ADME, subcellular. The procedure, abridged:
(§2)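 Compound at 2 µM incubated at 37°C with 1 mg/mL human liver S9 fraction (9,000 × g post-mitochondrial supernatant) containing NADPH. Remaining compound quantified by HPLC-MS/MS at 0, 5, 15 and 30 min to give in vitro disappearance half-life and intrinsic clearance (mL/min/kg). Verapamil served as positive control.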

The next series relates to RAW264.7. As to the kind of experiment: Inhibition of Mycobacterium tuberculosis H37Rv ATCC 27294 QcrB infected in mouse RAW264.7 cells assessed as colony forming unit at 5 uM measured after 5 days (reference value: 4.66 +/- 0.23 log10CFU). It is filed as cell-based. As to conditions: time 5.0 day.
Series [4] can be described thus: Ratio of MIC for inhibition of Mycobacterium tuberculosis H37Rv ATCC 27294 QcrB assessed as reduction in bacterial growth to MIC for inhibition of Mycobacterium tuberculosis PT2 clinical isolate QcrB assessed as reduction in bacterial growth.
A short description of series [5]: Cytotoxicity against human HepG2 cells assessed as reduction in cell viability measured after 72 hrs by neutral red uptake assay. It is filed as cell-based. The procedure, abridged:
(§3)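 Vero (2×10^3 cells/well) or HepG2 (4×10^3 cells/well) in DMEM with 10% inactivated FBS, seeded 24 h, treated at 1, 5 and 20 µM in 2% DMSO for 72 h at 37 °C, 5% CO2. After PBS wash, neutral red (25 µg/mL, serum-free medium) for 3 h; dye extracted with acetic acid/EtOH/water (1:50:49) for 30 min; absorbance 562 nm; viability versus 2% DMSO controls.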

The nature of series [6]: Intrinsic clearance in human liver S9 fraction at 2 uM measured after 30 mins in presence of NADPH by HPLC-MS analysis. As to conditions: read-out: CLH. It is filed as ADME, subcellular. In short, it runs like this: as §2
A short description of series [7]: Ratio of MIC for inhibition of Mycobacterium tuberculosis H37Rv ATCC 27294 QcrB assessed as reduction in bacterial growth to MIC for inhibition of Mycobacterium tuberculosis PT20 clinical isolate QcrB assessed as reduction in bacterial growth.
The nature of series [8]: Cytotoxicity against African green monkey Vero cells assessed as reduction in cell viability measured after 72 hrs by neutral red uptake assay. Format: cell-based. As to conditions: chlorocebus sabaeus. In short, it runs like this: as §3
Series [9] can be described thus: Ratio of MIC for inhibition of Mycobacterium tuberculosis H37Rv ATCC 27294 QcrB assessed as reduction in bacterial growth to MIC for inhibition of Mycobacterium tuberculosis PT12 clinical isolate QcrB assessed as reduction in bacterial growth.
Series [10] in a line: Cytotoxicity against African green monkey Vero cells assessed as reduction in cell viability measured after 72 hrs by MTT assay. As to conditions: chlorocebus sabaeus. Format: cell-based. The procedure, abridged:
as §1

Consider `NNC(=O)c1ccncc1`, for which the MIC in series [1] came out at 2.3 µM (≈ 0.315 µg/mL).
Take `COc1ccc2nc(C)cc(OCc3ccccc3F)c2c1`: the MIC in series [1] turned out to be 19.2 µM (≈ 5.71 µg/mL).
Consider `COc1ccc2nc(C)cc(OCC(=O)c3ccc(Cl)c(Cl)c3)c2c1`, for which, in [1], the MIC came out at 6.6 µM (≈ 2.48 µg/mL).
In the case of `COc1ccc2nc(C)cc(OCC(=O)c3ccc(Cl)cc3)c2c1`, the MIC in [1] was 12.9 µM (≈ 4.41 µg/mL).
Still for that read-out and setting: as for `COc1ccc2nc(C)cc(OCc3cccc(F)c3)c2c1`, the figure is 16.8 µM (≈ 5 µg/mL); as for `COc1ccc2nc(C)cc(OCC(=O)c3ccc(CC(C)C)cc3)c2c1`, 6.9 µM (≈ 2.51 µg/mL); as for `COc1ccc2nc(C)cc(OC(C)C(=O)c3ccccc3)c2c1` (stereo unspecified), 31.1 µM (≈ 9.99 µg/mL).
Same read-out and setting: next, `COc1ccc(C(=O)COc2cc(C)nc3ccc(OC)cc23)cc1`: 7.4 µM (≈ 2.5 µg/mL); `COc1ccc2nc(C)cc(OCC(=O)c3ccc(C)cc3)c2c1`: 15.6 µM (≈ 5.01 µg/mL); `COc1ccc2nc(C)cc(OCc3ccc(Br)c(Cl)c3)c2c1`: 1.6 µM (≈ 0.628 µg/mL).
Regarding `COc1ccc2nc(C)cc(OCc3ccc4ccccc4c3)c2c1`, the MIC in [1] came out at 7.6 µM (≈ 2.5 µg/mL).
On the same count and under the same terms, next, `COc1ccc2nc(C)cc(OCC(=O)c3ccccc3OC)c2c1`: 29.6 µM (≈ 9.99 µg/mL).
Take `COc1ccc2nc(C)cc(OCc3ccc(F)c(F)c3)c2c1`: the MIC in series [1] stood at 3.9 µM (≈ 1.23 µg/mL).
Consider `COc1ccc2nc(C)cc(OCC(=O)c3cccc(Cl)c3)c2c1`, for which the CC50 at 72 h in series [2], in [5], in series [8] and in series [10] was over 20 µM in each case. Also, the MIC in series [1] worked out at 1.8 µM (≈ 0.615 µg/mL). Besides, the half-life at 2 µM in [3] was 78.2 min. In the series with RAW264.7, the Activity turned out to be 3.8 log10CFU. Besides, the Ratio in series [4], in [7] and in series [9] was 1.9 in each case. For the same molecule, in [6], the CLint scaled at 2 µM stood at 7.7 mL/min/kg.
Consider `COc1ccc2nc(C)cc(OCc3ccc(C(F)(F)F)cc3)c2c1`, for which the MIC in series [1] was found to be 7.2 µM (≈ 2.5 µg/mL).
The same measure, in the same setting: as for `COc1ccc2nc(C)cc(OCc3ccc([N+](=O)[O-])cc3)c2c1`, the figure is 30.8 µM (≈ 9.99 µg/mL).
Take `CO[C@H]1/C=C/O[C@@]2(C)Oc3c(C)c(O)c4c(O)c(c(/C=N/N5CCN(C)CC5)c(O)c4c3C2=O)NC(=O)/C(C)=C\C=C\[C@H](C)[C@H](O)[C@@H](C)[C@@H](O)[C@@H](C)[C@H](OC(C)=O)[C@@H]1C`: in [1], the MIC amounted to 0.05 µM (≈ 0.0411 µg/mL).
As to `COc1ccc2nc(C)cc(OCC(=O)c3ccccc3)c2c1`, the CC50 at 72 h in [2], in [5], in series [8] and in series [10] was over 20 µM in each case. The MIC in series [1] stood at 1.3 µM (≈ 0.4 µg/mL). Further, the half-life at 2 µM in series [3] was found to be 87.5 min. In addition, the Activity in the series on RAW264.7 is 4.06 log10CFU. In addition, the CLint scaled at 2 µM in [6] amounted to 7.1 mL/min/kg.
As to `COc1ccc2nc(C)cc(OCc3ccccc3Cl)c2c1`, in series [1], the MIC stood at 18.8 µM (≈ 5.9 µg/mL).
For `COc1ccc2nc(C)cc(OCc3ccc(C(C)C)cc3)c2c1`, the CC50 at 72 h was 13.1 µM in series [2], 13 µM in [5], over 20 µM in [8] and over 20 µM in series [10]. Moreover, in series [1], the MIC was found to be 1.9 µM (≈ 0.611 µg/mL). For the same molecule, in [3], the half-life at 2 µM was 10 min. Also, the Ratio in series [4], in series [7] and in series [9] was 1.9 throughout. Also, in series [6], the CLint scaled at 2 µM worked out at 17.4 mL/min/kg.
As for `COc1ccc2nc(C)cc(OCc3cccc(Cl)c3Cl)c2c1`, the MIC in [1] was 28.7 µM (≈ 9.99 µg/mL).
The same measure, in the same setting: as for `COc1ccc2nc(C)cc(OCC(=O)c3ccc(Br)cc3)c2c1`, the figure is 14.6 µM (≈ 5.64 µg/mL).
As for `COc1ccc2nc(C)cc(OCc3ccc(Cl)c(Cl)c3)c2c1`, the CC50 at 72 h in series [2] is 14.4 µM; in [5] it was 14.9 µM; in series [8] it was over 20 µM; in series [10], over 20 µM. In addition, the MIC in series [1] was 0.3 µM (≈ 0.104 µg/mL). Moreover, in series [3], the half-life at 2 µM was determined as 30.6 min. In addition, the Activity in the series with RAW264.7 is 3.8 log10CFU. In [6], the CLint scaled at 2 µM amounted to 12.6 mL/min/kg.
As for `COc1ccc2nc(C)cc(OCc3cccc(Cl)c3)c2c1`, the MIC in series [1] turned out to be 7.9 µM (≈ 2.48 µg/mL).
On the same count and under the same terms, next, `COc1ccc2nc(C)cc(OCC(=O)c3ccc(F)cc3)c2c1`: 30.7 µM (≈ 9.99 µg/mL).
With `COc1ccc2nc(C)cc(OCc3cccc(C(F)(F)F)c3)c2c1`, the MIC in series [1] was determined as 7.2 µM (≈ 2.5 µg/mL).
Still for that read-out and setting: next, `COc1ccc2nc(C)cc(OCCc3ccccc3)c2c1`: 34.1 µM (≈ 10 µg/mL); `COc1cccc(COc2cc(C)nc3ccc(OC)cc23)c1`: 32.3 µM (≈ 9.99 µg/mL); `COc1cccc(C(=O)COc2cc(C)nc3ccc(OC)cc23)c1`: 14.8 µM (≈ 4.99 µg/mL).
Same read-out and setting: as for `COc1cc(COc2cc(C)nc3ccc(OC)cc23)cc(OC)c1`, the figure is 29.5 µM (≈ 10 µg/mL); as for `COc1ccc2nc(C)cc(OCc3ccccc3)c2c1`, 5.6 µM (≈ 1.56 µg/mL); as for `COc1ccc2nc(C)cc(OCc3ccc(C(C)(C)C)cc3)c2c1`, 3.7 µM (≈ 1.24 µg/mL).
Same read-out and setting: next, `COc1ccc2nc(C)cc(OCc3ccc4c(c3)OCO4)c2c1`: 30.9 µM (≈ 9.99 µg/mL); `COc1ccc2nc(C)cc(OCc3ccc(Cl)cc3)c2c1`: 15.9 µM (≈ 4.99 µg/mL).
Turning to `COc1ccc2nc(C)cc(OCc3ccc(F)cc3)c2c1`, in series [1], the MIC turned out to be 16.8 µM (≈ 5 µg/mL).
On the same count and under the same terms, next, `COc1ccc2nc(C)cc(OCc3ccc(Br)cc3)c2c1`: 13.9 µM (≈ 4.98 µg/mL); `COc1ccc2nc(C)cc(OCC(=O)c3ccc(-c4ccccc4)cc3)c2c1`: 13 µM (≈ 4.98 µg/mL).
The same measure, in the same setting: as for `COc1ccc2nc(C)cc(OCc3cccc(Br)c3)c2c1`, the figure is 13.9 µM (≈ 4.98 µg/mL).

A word on the CC50: it is the concentration giving 50% cytotoxicity. In general, half-life refers to how long it takes for the measured level to halve.
